Only some compounds are listed: those with a hit (about 3.5% of all), similar ones and a draw of the others.
MrgX1 allo act: human MrgX1 positive allosteric modulation, primary screen; AID 588675; MrgX1-HEK293, Fluo-4 calcium flux, FDSS; hits give high values; B-score at 10 µM; Q96LB2; hit rate 0.63% among 310,000;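 active means plate-corrected calcium response at least 3 library SD above typical, normal starting fluorescence, not activating the receptor alone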;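 further: compound read alongside a low EC10 to EC30 dose of BAM8-22 agonist; peak minus trough fluorescence over baseline measured at the second addition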
Target sequence (Q96LB2 whole entry, looked up): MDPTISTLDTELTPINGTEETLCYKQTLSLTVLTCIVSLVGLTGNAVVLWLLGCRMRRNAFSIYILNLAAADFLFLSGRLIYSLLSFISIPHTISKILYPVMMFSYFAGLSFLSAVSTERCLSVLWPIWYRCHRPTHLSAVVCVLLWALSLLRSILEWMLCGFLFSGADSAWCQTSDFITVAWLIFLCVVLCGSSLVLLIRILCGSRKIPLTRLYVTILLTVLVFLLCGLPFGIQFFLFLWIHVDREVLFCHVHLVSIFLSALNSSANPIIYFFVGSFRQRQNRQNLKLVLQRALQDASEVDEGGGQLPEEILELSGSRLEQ
RGS4 pot: potentiators or activators of RGS4; AID 463111; hit rate 0.92% among 310,000; HEK293 M3R/inducible RGS4, carbachol calcium flux Fluo4; hits give low values; B-score at 10 µM;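 active means B-score of the integrated calcium signal more than 4 SD below the library mean, with starting fluorescence not abnormally high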;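 further: negative B-score means reduced calcium response which marks RGS4 activation or potentiation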
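Assay system: HEK293 FlpIn-TREx cells, stable M3R, doxycycline-inducible RGS4 / Probe or stimulus: carbachol, ECmax concentration / Times: overnight RGS4 induction, 30 min dye load 37 °C, 20 min compound RT / Signal: kinetic calcium fluorescence imaging with Fluo4-AM dye, 2 µM / Measure: Agonist-evoked peak-minus-minimum fluorescence over baseline, integrated ratio, B score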
MrgX1 agonist: human MrgX1 receptor agonism, primary screen. Q96LB2. MrgX1-HEK293 cells, Fluo-4 calcium fluorescence, agonist mode; hits give high values. B-score at 10 µM. hit rate 0.44% among 310,000. AID 588627;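 active means calcium response B-score plate-corrected fluorescence ratio at least 3 library SD, with starting fluorescence B-score inside 5 SD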
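Assay system: stable human MrgX1 HEK293 cell line. Quantity: 15,000 cells per well. Schedule: cells plated overnight, dye loaded 0.5 h 37 °C, 0.5 h room temperature. Detection: Fluo-4 NW calcium-flux fluorescence, kinetic read. Read-out basis: peak-minus-minimum fluorescence over baseline, converted to B scores. Control set: positive and negative control wells on each plate.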
RGS4 inh: inhibitors of human RGS4. HEK293 M3R/RGS4 inducible, Fluo-4 calcium flux; hits give high values; triggered by carbachol at its EC20. B-score at 10 µM. hit rate 0.45% among 310,000;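 active means B-score, a plate-corrected calcium signal, over three deviations above library mean, with baseline fluorescence within five deviations of library mean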;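 further: RGS4 expression induced by doxycycline in cells with stable M3 receptor; B-score is computed from the integrated fluorescence ratio over baseline after carbachol; higher B-score means a larger calcium signal and so more RGS4 inhibition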
Target sequence (P49798 whole entry, looked up): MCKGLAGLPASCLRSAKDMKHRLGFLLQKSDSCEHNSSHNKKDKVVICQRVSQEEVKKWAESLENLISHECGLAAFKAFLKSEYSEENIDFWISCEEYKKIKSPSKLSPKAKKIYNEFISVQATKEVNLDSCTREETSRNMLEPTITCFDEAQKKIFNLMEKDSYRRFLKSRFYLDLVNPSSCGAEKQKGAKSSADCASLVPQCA
MrgX1 antagonist: human MrgX1 receptor antagonism, primary screen; Q96LB2; MRGX1-HEK293 calcium flux, Fluo-4, BAM8-22 antagonism; hits give low values; B-score at 10 µM; hit rate 1.3% among 310,000;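 active means calcium-response B-score plate-corrected more than 3 library SD below zero, starting fluorescence within 5 deviations, no agonist response on first addition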;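 further: peak minus trough fluorescence over baseline after final BAM8-22 challenge near maximal dose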
* hit, by the source's call; i = inactive; . = no result shown.

SMILES	MrgX1 allo act	RGS4 pot	MrgX1 agonist	RGS4 inh	MrgX1 antagonist
Cc1ccccc1CS(=O)(=O)c1nnc([C@H](CC(C)C)NC(=O)OC(C)(C)C)o1	i	i	33.2*	i	i
CC1CCCCN1CCNC(=O)c1ccc2c(c1)N(Cc1cccc(Cl)c1)C(=O)c1ccccc1S2=O (stereo not given)	i	-8.25*	i	i	i
O=C(NCc1ccncc1)/C(=N/O)c1ccccc1	i	i	i	i	-5.74*
CCC1C(c2ccccc2)N(C)C(c2ccccc2)CC1(O)c1ccccc1 (stereo not given)	i	-7.66*	i	i	i
CCc1ccc(-c2nc(CSCC(=O)N3CCN(c4ccccn4)CC3)c(C)o2)cc1	i	i	i	i	-7.1*
COc1ccc(Nc2nnc(SC(C(=O)Nc3ccc(OC)c(Cl)c3)c3ccccc3)s2)cc1 (stereo not given)	15.7*	i	i	i	i
COc1cccc2c1Oc1cc([N+](=O)[O-])cc(N(C)C(C)=O)c1C=C2	i	i	i	i	i
COC(=O)c1cc2occc2n1Cc1nc(-c2ccccc2Cl)oc1C	i	-7.5*	i	i	i
CC12CCC(C/C1=N/NC(=O)Nc1ccccc1)C2(C)C (stereo not given)	12.7*	i	i	i	i
CCOC(=O)C1CCCN(S(=O)(=O)c2cc3[nH]c(=O)c(=O)[nH]c3cc2C)C1 (stereo not given)	i	i	i	i	i
CC(=O)c1ccc(N2CCN(C(=O)c3cc(-c4ccncc4)nc4ccc(Cl)cc34)CC2)cc1	i	-7.36*	i	i	i
COc1cc(NC(=O)CSc2nc3c(C)ccc(C)c3cc2C)c(C(=O)O)cc1OC	i	i	i	i	i
O=C(Cc1ccc(Cl)cc1)NCCc1cnc[nH]1	i	i	i	i	i
CCN1CCN(Cc2ccc(NC(=O)c3ccc(C)c(/C=C/c4cnc(Nc5cc(N6CCNCC6)nc(C)n5)cn4)c3)cc2C(F)(F)F)CC1	i	i	27.3*	i	i
COc1ccc2oc(=O)c(C(=O)NCc3ccc4c(c3)OCO4)cc2c1	i	i	i	i	-6.14*
O=C(Nc1ccccc1C(=O)Nc1ccncc1)c1cccc([N+](=O)[O-])c1	i	i	i	i	i
COc1ccc(-c2ccc(=O)n(Cc3cccc(Cl)c3)n2)cc1	7.85*	i	i	i	i
COC(=O)c1cccc(Cn2c(Cl)c(/C=N/Nc3ccccc3C)sc2=O)c1	i	i	i	i	-8.09*
CCc1nc(Nc2ccc3c(c2)OCCO3)c2oc3ccccc3c2n1	i	-7.3*	i	i	i
CSc1ccccc1NC(=O)Cn1nc([N+](=O)[O-])cc1C	i	i	i	i	i
N=C(N)SCc1cn(-c2ccccc2)nc1-c1ccc(Br)cc1	.	-7.51*	.	i	.
COc1ccc(Nc2nc(N)c([N+](=O)[O-])c(NC3CCCCC3)n2)cc1	i	-9.39*	i	i	i
COc1ccc(C(=O)Nn2c(CC(C)C)nc3cc(Cl)ccc3c2=O)c(OC)c1	i	i	i	i	i
CN(C)CC#CCC(O)(c1ccccc1)c1ccccc1	i	i	i	i	i
CCSc1cc(N2CCCC2)nc(-c2ccccc2)n1	i	i	i	i	i
SMILES	MrgX1 allo act	RGS4 pot	MrgX1 agonist	RGS4 inh	MrgX1 antagonist
COc1cc(C(=O)O)ccc1OCc1c(C)noc1C	i	i	i	i	i
O=c1c2ccccc2nc(COc2ccccc2)n1/N=C/c1ccc(O)c(O)c1	i	-7.65*	i	i	i
COc1cc(OC)c(NC(=S)Nc2cc(Cl)cc(Cl)c2)cc1Cl	i	i	i	i	-4.7*
Cc1cccc(C)c1OCC(=O)Nc1ncn[nH]1	i	i	i	i	i
CCCCNC(=O)Cn1nc([N+](=O)[O-])c([N+](=O)[O-])c1C	i	i	i	i	-5.38*
COC(=O)c1ccc2c(=O)[nH]c(COC(=O)c3c(-c4ccccc4Cl)noc3C)nc2c1	i	i	i	i	i
Cc1ccc(C)c(S(=O)(=O)N2CCN(C(=O)CCCc3c[nH]c4ccccc34)CC2)c1	i	i	i	i	i
O=C(O)c1cc(-c2ccc(-c3c(-c4ccc5c(c4)OCO5)noc3-c3ccsc3)cc2)nc2ccccc12	i	-10.6*	i	i	i
CCN(CC)C(=O)Cn1cc(C(=O)C(=O)N2CCN(Cc3ccc4c(c3)OCO4)CC2)c2ccccc21	i	i	i	i	i
COc1ccc(O)c(/C=N/Nc2nc(Nc3ccccc3)nc(-n3nc(C)cc3C)n2)c1	i	-8.48*	i	i	i
COc1ccc(C(=O)NN/C(=N/S(=O)(=O)c2ccc(C)cc2)c2ccccc2)cc1	i	i	i	i	i
O=C(C1=C[C@H](c2ccc(Br)cc2)C[C@H](OCCCCO)O1)N1CCN(Cc2ccccc2)CC1	i	i	i	i	i
Cc1noc(C)c1CS(=O)(=O)c1ccc([N+](=O)[O-])cc1	i	i	i	i	i
COc1ccc(N2CCN(C(=O)c3cc(-c4cc(OC)ccc4OC)nc4ccccc34)CC2)cc1	i	-7.03*	i	i	i
O=S(=O)(Cc1ccccc1)N=Nc1c(O)[nH]c2ccc(Br)cc12	10.5*	i	i	i	i
Cc1oc(-c2ccccc2F)nc1CS(=O)(=O)CC(=O)NC1CCCC1	i	i	i	i	i
Cc1c(OCC(=O)N2C[C@H]3C[C@@H](C2)c2cccc(=O)n2C3)ccc2c3c(c(=O)oc12)CCC3	i	i	i	i	i
CCCCCc1ccc(OCCOCCn2c[n+](C)c3ccccc32)c(CCCCC)c1	.	-7.59*	.	i	.
O=C(NC(=S)NNC(=O)c1ccccc1O)c1ccco1	i	i	30.2*	i	i
Cn1c(=O)c([N+](=O)[O-])c(N2CCN(Cc3ccc4c(c3)OCO4)CC2)c2ccccc21	i	-7.3*	i	i	i
CSc1ccc(CN(C)Cc2cc(=O)oc3c(C)c(C)ccc23)cc1	i	-7.17*	i	i	i
NC(=O)c1cnn2c(C(F)(F)F)cc(-c3ccccc3)nc12	i	i	i	i	i
c1cc2c3c(cccc3c1)C(N1CCCCCC1)=N2	i	-7.38*	i	i	i
CN(CC(=O)Nc1cccc(F)c1)C(=O)c1cc(-c2ccccc2)nc2ccccc12	i	i	i	i	i
Cc1ccc(-c2csc(NC(=O)c3ccc(C)o3)n2)cc1	i	i	i	i	i
CCCCN1CC(=O)N2[C@H](c3ccc(OC)cc3)[C@@H]3C(=O)N(CC)C(=O)[C@@H]3[C@]2(C)C1=O	i	i	i	i	i
Cn1cc(/C=C(\C(=O)O)C(C(=O)O)=C2CCCCC2)c2ccccc21	i	i	i	i	-4.79*
